From paper PMC9890663 (RSC Advances, 2023)
Converted amounts (≈) assume the structure as drawn. “And” between values parts separate entries of the source, which are not always exact repeats. Equal values may be shown once. Read-outs that look alike come from different tables or passages of the source.

Assays:
calf thymus DNA (ct-DNA) [1] = conditions: DNA intercalator; cited from earlier work
C. albicans = conditions: cited from earlier work
C. albicans ATCC 10231 [2] = test: Inhibition of hyphae formation on Spider medium; format: cell-based, Candida albicans; conditions: 0.5 × MIC, vs DMSO control
S. aureus ATCC 25923 = test: MIC, broth microdilution; format: cell-based; conditions: Staphylococcus aureus, ATCC25923, 24 h
Procedure, shortened: (§1)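 Broth microdilution. S. aureus ATCC 25923 followed CLSI M07-A8 at 5 × 10^5 cfu mL−1; Candida strains followed EUCAST yeast method v7.3.1 at 1 × 10^5 cfu mL−1. Test compound from a 50 mg mL−1 DMSO stock was tested from 500 μg mL−1 downward, with final DMSO <1% v/v. MIC was the lowest concentration inhibiting growth after 24 h at 37 °C, read on a plate reader.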

C. albicans ATCC 10231 [3] = test: MIC, broth microdilution; format: cell-based; conditions: Candida albicans, ATCC10231, 24 h
Procedure, shortened: as §1

MRC-5 cells = test: Antiproliferative activity, MTT assay; format: cell-based, human
P. aeruginosa PAO1 = test: MIC, broth microdilution; format: cell-based; conditions: Pseudomonas aeruginosa, PAO1, 24 h
[4] = molecular target: bovine serum albumin (BSA) (Bos taurus, UniProt P02769); test: BSA fluorescence emission quenching; format: binding
Procedure, shortened: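 Tryptophan fluorescence quenching of 5 μM BSA in PBS pH 7.4, titrated with test compound (DMSO stock) up to 130 μM. Excitation was 290.0 nm and spectra were recorded at 295.0–500.0 nm, with quenching monitored at 365.0 nm. Ksv came from a Stern–Volmer plot, and Kq from Ksv with τ0 of 10^-8 s. KA and binding-site number n came from a log(F0−F)/F vs log[complex] plot.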

[5] = test system: Chromobacterium violaceum CV026; test: Anti-quorum sensing disc assay, violacein production; format: cell-based; conditions: 100 μg per disc
Procedure, shortened: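 Agar-overlay disc assay. Inocula were grown overnight in LB at 30 °C and 180 rpm, with antibiotic for CV026. 50.0 μL of culture was seeded into 0.3% semi-solid LB agar and overlaid on LB plates. CV026 received N-hexanoyl-L-homoserine lactone (final 5.0 μM); S. marcescens ATCC 27117 received no autoinducer. Compound was placed on sterile discs and plates incubated overnight at 30 °C. Pigment inhibition was scored as white halo width (mm), distinct from growth-clearance zones.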

C. albicans ATCC 10231 [6] = test: Biofilm formation assay, crystal violet staining; format: cell-based, Candida albicans; conditions: MIC of the complexes applied
Procedure, shortened: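 Candida albicans ATCC 10231 biofilm assay, starting inoculum 1 × 10^6 cfu mL−1. Test compound was applied as two-fold serial dilutions from 3.5 down to 0.05 μg mL−1, then incubated 48 h at 37 °C. Adherent biomass was stained with crystal violet and read at 590.0 nm. The assay was repeated three times.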

calf thymus DNA (ct-DNA) [7] = test: Competitive EthBr-ct-DNA fluorescence emission study; format: binding
Procedure, shortened: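 Ethidium bromide displacement on calf thymus DNA in PBS pH 7.4, with ct-DNA quantified by A260 (ε 6.6 × 10^3 M−1 cm−1). [DNA]/[EthBr] was held at 10 while test compound (10 mM DMSO stock) was increased. Excitation was 545.0 nm, emission 550.0–750.0 nm. Ksv and Kq (τ0 10^-8 s) came from the Stern–Volmer equation; KA and n from a log(F0−F)/F vs log[complex] plot.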

bovine serum albumin (BSA), sequence (P02769 25-607): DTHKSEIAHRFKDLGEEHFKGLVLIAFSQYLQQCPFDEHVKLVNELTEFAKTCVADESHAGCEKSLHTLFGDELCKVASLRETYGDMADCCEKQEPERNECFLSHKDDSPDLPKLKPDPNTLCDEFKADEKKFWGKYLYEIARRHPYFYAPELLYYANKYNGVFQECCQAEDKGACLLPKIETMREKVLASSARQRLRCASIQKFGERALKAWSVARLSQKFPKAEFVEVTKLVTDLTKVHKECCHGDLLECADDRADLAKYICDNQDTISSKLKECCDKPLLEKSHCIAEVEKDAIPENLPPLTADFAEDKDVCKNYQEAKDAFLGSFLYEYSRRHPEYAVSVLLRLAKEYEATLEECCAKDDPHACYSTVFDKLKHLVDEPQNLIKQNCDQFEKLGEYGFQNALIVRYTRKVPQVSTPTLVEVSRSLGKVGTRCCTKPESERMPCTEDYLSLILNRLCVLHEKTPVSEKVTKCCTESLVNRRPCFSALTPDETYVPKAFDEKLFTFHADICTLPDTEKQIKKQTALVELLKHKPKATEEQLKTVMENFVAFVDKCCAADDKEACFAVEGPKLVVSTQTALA

For C[n+]1c2ccccc2c(-c2c3ccccc3[n+](C)c3ccccc23)c2ccccc21 [lucigenin], which Hypochromism (calf thymus DNA (ct-DNA) [1]) is on record?
Its Hypochromism is 50%.

With [CuCl2(py-2metz)]n as the compound, how does the MIC (C. albicans) read?
The MIC was 31.25 µg/mL.

Which “C. albicans hyphae formation” value (C. albicans ATCC 10231 [2]) does the source give for COC(=O)c1cnc(-c2cnccn2)cc1C(=O)OC [py-2pz, dimethyl 6-(pyrazine-2-yl)pyridine-3,4-dicarboxylate] here?
Its value is “did not show a potency to inhibit C. albicans filamentous growth”.

And the MIC (S. aureus ATCC 25923)?
The MIC was > 1830 µM and > 500 µg/mL.

What about the MIC (C. albicans ATCC 10231 [3]) of the same compound?
Its MIC is > 1830 µM and > 500 µg/mL.

And the IC50 (MRC-5 cells; Homo sapiens, MRC5, 48 h, MRC-5, 48 h treatment)?
Its IC50 is 120 µg/mL (≈ 439 µM).

What about the MIC (P. aeruginosa PAO1) of the same compound?
Its MIC is > 1830 µM and > 500 µg/mL.

Which Hypochromism ([4]; BSA fluorescence at 365.0 nm) does the source give for {[Ag(NO3)(py-2pz)]·0.5H2O}n [Complex 4] here?
The Hypochromism was 60.5%.

And the K sv ([4]; Stern-Volmer constant, BSA 5 μM, PBS pH 7.4)?
The K sv was “(2.10 ± 0.02) × 10^4 M^−1”.

And the “K A” value ([4]; binding constant, BSA)?
The value was 21500 M⁻¹.

And the K q ([4]; quenching rate constant, BSA)?
The K q was 2.1e+12 M⁻¹ s⁻¹.

And the “clear zones of inhibition (antibacterial effect)” value [5]?
The value was 5 mm.

And the “fold less toxic against MRC-5 than AgSD” value (MRC-5 cells)?
The value was 1.7 fold.

What about the “percentage of the formed C. albicans biofilms” value (C. albicans ATCC 10231 [6]) of the same compound?
Its value is 62%.

What about the Hypochromism (calf thymus DNA (ct-DNA) [7]; EthBr-ct-DNA fluorescence) of the same compound?
The Hypochromism was 15.4%.

What about the K sv (calf thymus DNA (ct-DNA) [7]; Stern-Volmer constant, EthBr-ct-DNA, PBS pH 7.4) of the same compound?
The K sv was “(1.14 ± 0.01) × 10^3 M^−1”.

What about the “K A” value (calf thymus DNA (ct-DNA) [7]; binding constant, ct-DNA) of the same compound?
Its value is 2000 M⁻¹.

And the K q (calf thymus DNA (ct-DNA) [7]; quenching constant, EthBr-ct-DNA)?
The K q was 1.14e+11 M⁻¹ s⁻¹.
